In ChEMBL document CHEMBL1909630, “Azaxanthene based selective glucocorticoid receptor modulators: design, synthesis, and pharmacological evaluation of (S)-4-(5-(1-((1,3,4-thiadiazol-2-yl)amino)-2-methyl-1-oxopropan-2-yl)-5H-chromeno[2,3-b]pyridin-2-yl)-2-fluoro-N,N-dimethylbenzamide (BMS-776532) and its methylene homologue …” (J Med Chem, 2011):

Legend:
[1] = test system: Blood; experiment: Antiinflammatory activity in human whole blood assessed as inhibition of LPS-induced TNFalpha production after overnight incubation by ELISA; assay type: functional, tissue-based
How it was run: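 Whole blood from two donors per experiment was collected into ACD-A. Compounds were added and the blood was incubated about 20 h at 37 °C under 5% CO2. Blood was then stimulated for 5 h with LPS (final 100 ng/mL, for TNFα) or IL-1β (final 10 ng/mL, for IL-8). Plasma TNFα or IL-8 was measured by ELISA. Efficacy was expressed as % of dexamethasone, and values are means of at least two experiments.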

[2] = test system: Blood; experiment: Antiinflammatory activity in human whole blood assessed as inhibition of TNF-alpha-induced IL-8 production after overnight incubation by ELISA; assay type: functional, tissue-based
[3] = Clearance in Sprague-Dawley rat at 1 mg/kg, iv; assay type: ADME, organism-based; parameters: dose 1 mg/kg, route intravenous; conditions: in vivo
How it was run: (§1)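 Male Sprague-Dawley rats received a single intravenous (1 mg/kg) or oral (10 or 50 mg/kg) dose. Plasma pharmacokinetic parameters were derived from these profiles.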

[4] = AUC in Sprague-Dawley rat at 10 mg/kg, po; assay type: ADME, organism-based; parameters: dose 10 mg/kg, route oral; conditions: plasma; how it was run: as §1
[5] = AUC in Sprague-Dawley rat at 50 mg/kg, po; assay type: ADME, organism-based; parameters: dose 50 mg/kg, route oral; conditions: plasma; how it was run: as §1
[6] = biological target: T1, Glucocorticoid receptor (Homo sapiens, UniProt P04150); experiment: Transactivation activity at GR-alpha in human NP1 Hela cells assessed as inhibition of GAL4-DBD after 20 hrs by luciferase reporter gene assay; assay type: cell-based
T1 sequence (P04150 whole entry): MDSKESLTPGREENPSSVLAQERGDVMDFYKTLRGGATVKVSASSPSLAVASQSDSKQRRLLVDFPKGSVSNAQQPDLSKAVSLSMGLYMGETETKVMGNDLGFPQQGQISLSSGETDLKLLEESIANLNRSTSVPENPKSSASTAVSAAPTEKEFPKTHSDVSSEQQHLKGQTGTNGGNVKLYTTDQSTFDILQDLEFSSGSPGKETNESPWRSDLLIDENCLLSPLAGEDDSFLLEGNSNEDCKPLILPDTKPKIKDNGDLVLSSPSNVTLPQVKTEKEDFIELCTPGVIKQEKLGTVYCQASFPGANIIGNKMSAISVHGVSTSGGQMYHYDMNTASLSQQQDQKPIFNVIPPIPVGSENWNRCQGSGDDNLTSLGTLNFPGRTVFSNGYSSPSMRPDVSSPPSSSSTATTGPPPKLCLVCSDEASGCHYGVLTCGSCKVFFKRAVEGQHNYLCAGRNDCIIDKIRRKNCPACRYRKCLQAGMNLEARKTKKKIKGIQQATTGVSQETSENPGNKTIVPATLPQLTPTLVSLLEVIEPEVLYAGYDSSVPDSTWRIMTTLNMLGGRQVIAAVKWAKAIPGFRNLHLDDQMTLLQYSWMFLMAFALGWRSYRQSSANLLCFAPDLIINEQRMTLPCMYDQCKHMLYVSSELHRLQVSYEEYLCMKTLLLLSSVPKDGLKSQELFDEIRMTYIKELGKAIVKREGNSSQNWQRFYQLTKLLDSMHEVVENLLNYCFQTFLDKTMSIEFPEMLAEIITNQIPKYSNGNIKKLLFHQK

[7] = Membrane permeability by PAMPA; assay type: ADME
[8] = biological target: T2, Progesterone receptor (Homo sapiens, UniProt P06401); experiment: Displacement of fluorescently labeled ligand from progesterone receptor by fluorescence polarization assay
T2 sequence (P06401 whole entry): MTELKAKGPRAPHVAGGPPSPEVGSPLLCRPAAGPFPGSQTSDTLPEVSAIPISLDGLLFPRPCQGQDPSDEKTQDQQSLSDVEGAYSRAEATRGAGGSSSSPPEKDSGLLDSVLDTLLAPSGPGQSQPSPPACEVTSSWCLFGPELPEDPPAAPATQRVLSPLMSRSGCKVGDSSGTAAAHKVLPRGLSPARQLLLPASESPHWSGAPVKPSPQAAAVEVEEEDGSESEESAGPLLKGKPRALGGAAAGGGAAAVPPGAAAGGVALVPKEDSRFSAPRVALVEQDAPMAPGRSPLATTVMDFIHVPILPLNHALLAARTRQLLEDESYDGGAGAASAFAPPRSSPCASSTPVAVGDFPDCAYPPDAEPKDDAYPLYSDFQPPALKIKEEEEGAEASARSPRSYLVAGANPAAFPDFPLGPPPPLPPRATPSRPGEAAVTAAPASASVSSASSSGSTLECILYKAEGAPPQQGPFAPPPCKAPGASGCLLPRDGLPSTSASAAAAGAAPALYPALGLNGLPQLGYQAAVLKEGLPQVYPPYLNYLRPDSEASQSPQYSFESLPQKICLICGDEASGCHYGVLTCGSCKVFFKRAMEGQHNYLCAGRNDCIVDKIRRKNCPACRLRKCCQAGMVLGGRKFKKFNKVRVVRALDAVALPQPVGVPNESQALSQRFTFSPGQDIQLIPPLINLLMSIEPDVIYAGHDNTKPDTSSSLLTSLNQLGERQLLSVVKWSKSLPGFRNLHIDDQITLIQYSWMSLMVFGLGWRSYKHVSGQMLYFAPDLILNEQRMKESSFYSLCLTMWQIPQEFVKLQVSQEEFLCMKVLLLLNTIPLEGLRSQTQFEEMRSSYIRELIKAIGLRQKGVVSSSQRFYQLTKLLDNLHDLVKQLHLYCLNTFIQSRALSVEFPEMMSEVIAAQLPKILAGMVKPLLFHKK

[9] = Half life in Sprague-Dawley rat at 1 mg/kg, iv; assay type: ADME, organism-based; parameters: dose 1 mg/kg, route intravenous; conditions: in vivo; how it was run: as §1
[10] = AUC in Sprague-Dawley rat at 1 mg/kg, iv; assay type: ADME, organism-based; parameters: dose 1 mg/kg, route intravenous; conditions: plasma; how it was run: as §1
[11] = Tmax in Sprague-Dawley rat at 50 mg/kg, po; assay type: ADME, organism-based; parameters: dose 50 mg/kg, route oral; conditions: in vivo; how it was run: as §1

EC50 [1]	EC50 [2]	clearance [3]	AUC [4]	AUC [5]	EC50 [6]	permeability [7]	Ki [8]	half-life [9]	AUC [10]	Tmax [11]	Structure (SMILES)
0.83 µM	1.47 µM	49.5 mL/min/kg	673 ng·h/mL	20200 ng·h/mL	0.143 µM	permeable	1.53 µM	0.6 h	342 ng·h/mL	1.7 h	CN(C)C(=O)c1ccc(-c2ccc3c(n2)Oc2ccccc2[C@H]3C(C)(C)C(=O)Nc2nncs2)cc1F
0.379 µM	0.532 µM	34 mL/min/kg	904 ng·h/mL	28100 ng·h/mL	0.113 µM	permeable	1.83 µM	0.4 h	526 ng·h/mL	3.3 h	CCN(C)C(=O)c1ccc(-c2ccc3c(n2)Oc2ccccc2[C@@H]3C(C)(C)C(=O)Nc2nncs2)cc1F
